Most compounds without a hit are left out; they make up all but 1.6% or so of the library.
sEH inh: soluble epoxide hydrolase (human) inhibition; P34913; recombinant human sEH enzymatic activity assay; inhibition, % at 2 µM; hit rate 0.34% among 91,000; in the data active means inhibition above about 80%
Target sequence (P34913 whole entry, looked up): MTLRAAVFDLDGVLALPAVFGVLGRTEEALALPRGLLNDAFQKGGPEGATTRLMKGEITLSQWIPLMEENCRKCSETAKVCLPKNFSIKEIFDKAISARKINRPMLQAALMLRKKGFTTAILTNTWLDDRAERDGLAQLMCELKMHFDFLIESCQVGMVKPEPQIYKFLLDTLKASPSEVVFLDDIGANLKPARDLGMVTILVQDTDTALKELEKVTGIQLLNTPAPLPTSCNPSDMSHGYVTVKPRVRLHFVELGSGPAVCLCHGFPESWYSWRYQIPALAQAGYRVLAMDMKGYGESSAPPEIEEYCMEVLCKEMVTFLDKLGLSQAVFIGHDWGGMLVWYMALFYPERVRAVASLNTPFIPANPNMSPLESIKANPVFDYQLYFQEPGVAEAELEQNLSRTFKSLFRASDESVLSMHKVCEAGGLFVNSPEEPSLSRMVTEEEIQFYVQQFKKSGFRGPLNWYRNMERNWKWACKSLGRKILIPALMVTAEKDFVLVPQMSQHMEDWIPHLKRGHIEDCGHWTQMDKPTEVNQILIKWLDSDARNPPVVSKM
Rev-RRE block: inhibitors of HIV-1 Rev-RRE RNA interaction; Rev peptide-RRE RNA binding, FRET; inhibition, % at 8 µM; hit rate 0.79% among 97,000;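 active means inhibition above the screen-wide mean plus 3 SD, cut at about 35% in these data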;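 further: 0% = median DMSO wells and 100% = median Neomycin B control wells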
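Test system: Cy5-tagged RRE RNA duplex with fluorescein-tagged Rev peptide; Probe or stimulus: labelled Rev peptide; Schedule: 5 min preincubation and 15 min binding, 25 °C; Signal: FRET fluorescence readout; Evaluation: % inhibition from 671/540 nm acceptor-to-donor ratio, scaled between controls; Control set: DMSO and neomycin B.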
CD11b adhes inh: CD11b/CD18-fibrinogen binding inhibition. AID 1497. inhibition, % at 10 µM. hit rate 0.54% among 93,000. K562 CD11b/CD18 adhesion to fibrinogen, ATPlite luminescence; Mn2+ added to activate the integrin;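 active means primary inhibition of 50% or more at 10 µM, then 40% or more on retest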
Smad3 inh: blocks human Smad3 binding to FoxH1 peptide; P84022; TR-FRET Smad3/Dy647-FoxH1 peptide binding, europium anti-His; inhibition, % at 25 µM; hit rate 0.29% among 88,000;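 active means compounds that reduce the energy-transfer binding signal between the protein and its labelled peptide by more than half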;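 further: 0% = Smad3 plus labelled peptide maximal FRET and 100% = peptide-only background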
sEH act: activators of human soluble epoxide hydrolase | activation, % at 2 µM | purified human sEH enzymatic activity, activator screen | hit rate 0.04% among 91,000 | P34913 | AID 717; in the data active means activation above about 37%
CD11b adhes enh: CD11b/CD18-fibrinogen binding enhancement. P05107+P11215. K562 CD11b/CD18 adhesion to fibrinogen, ATPlite luminescence. activation, % at 10 µM. hit rate 0.07% among 93,000. AID 1499;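 active means 10 µM primary screen giving 50% or more activity, confirmed by 40% or more on retest at that dose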
The depositor's hits bear a star; [ ] = another dose, or the depositor's remark.

Screening NNC(=O)c1cccc(COc2cccc(Br)c2)c1 returned sEH inh 82*, Rev-RRE block 4 and sEH act -81.
Screening CNc1cccc2c1C(=O)c1ccccc1C2=O returned CD11b adhes inh 8 and CD11b adhes enh 16.
`CCNc1ccc(Br)cc(C(=O)/C=C/c2ccc(Cl)cc2Cl)c1=O` gave sEH inh 4, Rev-RRE block 79*[fluorescence artefact?], Smad3 inh 0 and sEH act -4.
For N#Cc1c(Sc2ncc(C(F)(F)F)cc2Cl)nsc1C/C=N\OCc1c(F)cccc1Cl the results were sEH inh -8, Rev-RRE block 61*, CD11b adhes inh 0, Smad3 inh 1, sEH act 10 and CD11b adhes enh -2.
NCc1nnn(Cc2ccccc2)c1N was read as Smad3 inh 1.
For O=C(C[C@@H](c1ccccc1)N1CCCCC1)c1ccccc1 the results were Smad3 inh 7.
`Cc1ccnc(N2CCN(c3cc(C)c(C#N)c4nc5ccccc5n34)CC2)c1` gave sEH inh -11, Rev-RRE block 6, Smad3 inh 5 and sEH act 12.
Screening Cc1noc(C)c1COc1ccc(C(=O)OCC(=O)Nc2ccc3c(c2)OCO3)cc1 returned sEH inh 4, Rev-RRE block 12, CD11b adhes inh 10, Smad3 inh 5, sEH act -5 and CD11b adhes enh 10.
COc1cc(-c2c(C#N)c(N)nc3c2CCCC3)ccc1O was read as sEH inh 3, Rev-RRE block -4, CD11b adhes inh -7, Smad3 inh 2, sEH act -5 and CD11b adhes enh 1.
Screening CCCCCCCCOc1ccc(C2OC34CCCCC3C(C#N)(C#N)C2(C#N)C(=N)O4)cc1 (configuration not stated) returned sEH inh 0, Rev-RRE block 43*, CD11b adhes inh -5, Smad3 inh 1, sEH act -1 and CD11b adhes enh -4.
For CCOc1ccc(NC(=O)N2CCC(c3ccc(C)cc3)C2)cc1 (configuration not stated) the results were sEH inh 82*, Rev-RRE block 3, Smad3 inh 12 and sEH act -82.
Screening N[C@H](C(=O)O)[C@@H](O)c1cnc[nH]1 returned Smad3 inh 16.
Fc1cccc(Nc2cc(-n3cccn3)ncn2)c1 was read as sEH inh 2, Rev-RRE block -1, Smad3 inh 10 and sEH act 1.
c1ccc(Cn2c(-c3ccco3)nc3nc4ccccc4nc32)cc1 was read as sEH inh -40, Rev-RRE block 17, CD11b adhes inh 10, Smad3 inh 11, sEH act 38* and CD11b adhes enh 0.
For CC1CCCN(c2nc3ccccc3nc2C(C#N)S(=O)(=O)c2cccs2)C1 (configuration not stated) the results were sEH inh 8, Rev-RRE block 15, CD11b adhes inh 4, Smad3 inh -13, sEH act -6 and CD11b adhes enh -4.
`COc1cc(N2CCCC2)c(OC)cc1/C=C(/C#N)c1ccc(Br)cc1` gave sEH inh 11, Rev-RRE block 114*[fluorescence artefact?], CD11b adhes inh -8, Smad3 inh -8, sEH act -12 and CD11b adhes enh -4.
`CCOC(=O)c1c(NC(=O)CSc2nnnn2-c2ccc(OC)cc2)sc(C)c1C` gave sEH inh -18, Rev-RRE block 10, CD11b adhes inh 63*, Smad3 inh -6, sEH act 16 and CD11b adhes enh -6.
O=C(c1ccco1)[C@@H]1[C@@H]2C(=O)N(c3ccc(F)cc3)C(=O)[C@@H]2C2c3ccccc3C=CN21 (some centres not stated) was read as sEH inh 11, Rev-RRE block 42*, CD11b adhes inh 10, Smad3 inh 13, sEH act -12 and CD11b adhes enh -4.
Cc1cccc2c1-c1sc(C(=O)Nc3nccs3)cc1CO2 was read as sEH inh -52, Rev-RRE block 1, CD11b adhes inh -10, Smad3 inh 5, sEH act 53* and CD11b adhes enh -2.
O=C(c1cccn2c(=O)c3ccccc3nc12)N1CCN(c2ccccn2)CC1 was read as sEH inh -1, Rev-RRE block 2, CD11b adhes inh -25, Smad3 inh 0, sEH act 2 and CD11b adhes enh 4.
Clc1ccc(-c2cn3cccnc3n2)cc1Cl was read as sEH inh -10, Rev-RRE block 39*, CD11b adhes inh -12, Smad3 inh 3, sEH act 13 and CD11b adhes enh 92.

Compound activity: PubChem, several laboratories
